Screens deposited in PubChem BioAssay by Johns Hopkins Ion Channel Center.
Kir21 block = Kir2.1 (mouse) channel inhibition; P35561; HEK293-Kir2.1, FluxOR thallium flux fluorescence; hits give low values; B-score at 10 µM; hit rate 0.85% among 310,000; AID 1672;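 active = fluorescence ratio B-score at or below minus 3 SD of library scores, with starting-brightness B-score within 2 SD, cut at about -4.2 in these data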;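 note: channel flux triggered by added potassium and thallium sulfate stimulus; B-score of peak minus minimum fluorescence over baseline after thallium stimulus; more negative B-score means stronger Kir2.1 block with less thallium influx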
Target sequence (P35561 whole entry, looked up): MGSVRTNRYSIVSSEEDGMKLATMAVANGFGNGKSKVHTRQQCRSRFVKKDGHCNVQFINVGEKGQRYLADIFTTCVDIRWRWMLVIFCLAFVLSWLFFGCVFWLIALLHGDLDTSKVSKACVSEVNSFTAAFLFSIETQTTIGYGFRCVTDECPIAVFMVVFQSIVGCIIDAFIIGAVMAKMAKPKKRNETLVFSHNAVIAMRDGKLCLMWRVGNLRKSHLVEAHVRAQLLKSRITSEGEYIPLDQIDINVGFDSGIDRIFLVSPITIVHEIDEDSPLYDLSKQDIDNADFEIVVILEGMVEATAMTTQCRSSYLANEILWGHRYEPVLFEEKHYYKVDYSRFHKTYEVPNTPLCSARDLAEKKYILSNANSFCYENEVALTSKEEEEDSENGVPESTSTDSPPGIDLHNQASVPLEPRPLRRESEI
KCNK9 block = blocks the human KCNK9 two-pore domain potassium channel; AID 488922; B-score at 10 µM; hit rate 1.2% among 310,000; HEK293 KCNK9, FluxOR thallium flux fluorescence; hits give low values;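 active = ratio B-score over 3 SD below the library mean, with starting fluorescence within 5 SD of its mean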;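 note: negative B-score means less thallium flux so channel inhibition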
Target sequence (Q9NPC2 whole entry, looked up, the tested form may be a part): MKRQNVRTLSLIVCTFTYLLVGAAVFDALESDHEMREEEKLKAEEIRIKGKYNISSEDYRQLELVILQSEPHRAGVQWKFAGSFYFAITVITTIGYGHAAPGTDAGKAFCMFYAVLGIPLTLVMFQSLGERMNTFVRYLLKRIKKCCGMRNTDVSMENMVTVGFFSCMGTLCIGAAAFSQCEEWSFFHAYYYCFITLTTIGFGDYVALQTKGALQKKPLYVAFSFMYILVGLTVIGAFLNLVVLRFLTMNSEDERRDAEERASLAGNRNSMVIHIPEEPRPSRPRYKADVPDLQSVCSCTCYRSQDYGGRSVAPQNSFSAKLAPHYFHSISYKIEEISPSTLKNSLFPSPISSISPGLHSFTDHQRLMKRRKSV
KCNK3 inh = human KCNK3 channel inhibition, primary screen | O14649 | hit rate 0.84% among 340,000 | CHO-KCNK3 thallium flux, FluxOR fluorescence; hits give low values | B-score at 10 µM;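 active = B-score under library mean minus 4 SD, starting fluorescence ratio at most library mean plus 5 SD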;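 note: more negative B-score means stronger inhibition of thallium flux through KCNK3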
KCNQ1 act = potentiates or activates the human KCNQ1 potassium channel; B-score at 10 µM; CHO-K1 KCNQ1, thallium flux FluxOR fluorescence; hits give high values; hit rate 0.35% among 310,000;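 active = fluorescence ratio B-score, a plate-corrected score, at least three library SD, with initial intensity B-score within 5 SD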
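System: CHO-K1 cells stably expressing KCNQ1 / Medium: assay buffer for compound exposure, DMSO matched across wells / Reagent: thallium- and potassium-containing depolarizing buffer / Compound: one concentration, matched DMSO / Incubation: 20 min compound pretreatment at room temperature / Measured by: kinetic FluxOR fluorescence, 10 s baseline plus 110 s post-stimulus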
hERG rescue = hERG (human) protection from proarrhythmic block | CHO-hERG, FluxOR thallium flux, dofetilide IC70 present | AID 1511 | hit rate 0.51% among 310,000 | activation (rescue from dofetilide block), less the hit threshold, % at 10 µM | Q12809;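 active = activation above the mean of controls blocked by dofetilide plus 5 SD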;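 note: thallium influx through hERG after potassium depolarization seen as dye fluorescence rise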
KCNQ1 inh = inhibitors of human KCNQ1 potassium channel; hit rate 1.3% among 310,000; CHO-K1 KCNQ1, FluxOR thallium flux fluorescence; hits give high values; B-score at 10 µM; AID 2642;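 active = compounds whose thallium flux B-score, printed positive for inhibition, exceeds three library SD while starting fluorescence stays within three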;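 note: channel opened by potassium depolarization with thallium stimulus after 20 min compound exposure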
KCNQ1 block val = human KCNQ1 channel inhibition, validation assay; shares compounds with KCNQ1 inh; KCNQ1 cell line, FluxOR thallium flux fluorescence; inhibition, % at 10 µM; hit rate 93% among 1,600;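 active = primary screen active, with duplicate mean exceeding buffer control mean plus 3 SD of buffer wells, cut at about 28% in these data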
CHO KCNQ1 ctr = activity in parental CHO cells lacking KCNQ1; hit rate 21% among 1,600; shares compounds with KCNQ1 inh; fluorescence ratio (Tl flux) at 10 µM; parental CHO-K1, FluxOR thallium flux fluorescence ratio; hits give low values; zero means no signal rise above baseline;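 active = mean of duplicate thallium-flux fluorescence ratios in parental host cells more than 5 SD below the buffer control mean, cut at about 0.38 in these data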;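 note: ratio is peak minus minimum fluorescence divided by baseline fluorescence; actives read low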
KCNQ1 APC inh = confirmation of human KCNQ1 potassium channel inhibitors by electrophysiology | KCNQ1-CHO cells, automated patch clamp current | calls only at 10 µM | hit rate 20% among 490 | AID 624120 | shares compounds with KCNQ1 inh;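 active = KCNQ1 current drop exceeding 3 SD of negative control wells, seen in both duplicate runs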;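 note: steady state current during a 2 s step from -80 to +40 mV; negative values mean current inhibition and positive values mean potentiation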
KCNQ2 inh = rat KCNQ2 inhibition in KCNQ1 inhibitor specificity screen; shares compounds with KCNQ1 inh; KCNQ2 cells, FluxOR thallium flux fluorescence; inhibition, % at 10 µM; hit rate 71% among 1,600;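 active = mean percent inhibition of the KCNQ2 thallium signal more than 5 SD above the buffer-only control wells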;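 note: KCNQ2 expressed in CHO cells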
KCNQ1-KCNE1 inh = selectivity of KCNQ1 inhibitors: inhibition of human KCNQ1/KCNE1 channel; inhibition, % at 10 µM; AID 652147; hit rate 77% among 1,600; shares compounds with KCNQ1 inh; KCNQ1/KCNE1 cells, FluxOR thallium flux fluorescence;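 active = mean percent inhibition of duplicate wells above the buffer-only control mean plus 3 SD of those controls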
KCNK9 inh conf = human KCNK9 inhibitor confirmation; HEK293 KCNK9 cells, FluxOR thallium flux fluorescence; AID 492992; shares compounds with KCNK9 block; inhibition, % at 10 µM; hit rate 43% among 4,900;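 active = thallium signal inhibited by more than 5 SD of the compound-free buffer control wells, on both duplicate plates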
Kir21 sel = tests whether KCNK9 modulators also affect mouse Kir2.1; Kir2.1 cells, FluxOR thallium flux fluorescence; AID 492993; inhibition, % at 10 µM; shares compounds with KCNK9 block; hit rate 4% among 4,900;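 active = thallium signal drop more than 5 SD beyond the mean of the no-compound control wells, seen in both duplicate plates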;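 note: signal is fluorescence rise after thallium addition divided by baseline fluorescence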
KCNK9 uninduced = second check of KCNK9 modulator effects in non-induced HEK293 cells. shares compounds with KCNK9 block. FluxOR thallium flux. inhibition, % at 10 µM. hit rate 40% among 4,900;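 active = thallium signal drop beyond 5 SD of the untreated control mean, on both duplicate plates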
KCNK3 confirm = confirmation of human KCNK3 two-pore domain potassium channel inhibitors | CHO-KCNK3 thallium flux, FluxOR fluorescence; 0% buffer, 100% carvedilol maximal block | ratio percent of control, % at 10 µM | AID 651638 | hit rate 99% among 2,400 | shares compounds with KCNK3 inh;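 active = ratio percent of control, averaged over triplicates, above buffer control mean plus 5 SD, cut at about 64% in these data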;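 note: ratio is the fluorescence rise from min to max over baseline after thallium stimulus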
KCNK3 uninduced = KCNK3 inhibitor counter-screen hit in non-induced cells. shares compounds with KCNK3 inh. non-induced KCNK3 parental cells, FluxOR thallium flux; hits give low values. thallium flux ratio (lower = more inhibition) at 10 µM. hit rate 40% among 2,400. AID 651747;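 active = thallium flux ratio, averaged over three wells, more than 5 SD below the buffer control mean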;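 note: host cells are CHO cells without KCNK3 induction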
Each line names hits and unclear results; the compound was inactive in the other large screens (follow-up assays come after a bar, where shown). Compounds with a hit are over-represented: about 3.7% of the library has one in this group of screens.

CC(C)c1ccc(NC(=O)c2sccc2-n2cccc2)cc1	KCNK9 block -11, KCNQ1 inh 6 | KCNQ1 block val 128 | CHO KCNQ1 ctr inactive | KCNQ1 APC inh active | KCNQ2 inh 114% | KCNQ1-KCNE1 inh 178% | KCNK9 inh conf 46% | Kir21 sel inactive | KCNK9 uninduced 44%
CCN(CC)S(=O)(=O)c1cc(NC(=O)C2CCN(c3ncnc4sc(C)c(C)c34)CC2)ccc1Cl	KCNK3 inh -9.6, KCNQ1 inh 6 | KCNQ1 block val 58 | CHO KCNQ1 ctr inactive | KCNQ2 inh 72% | KCNQ1-KCNE1 inh 95% | KCNK3 confirm 102 | KCNK3 uninduced 0.16
COC(=O)CN1C(=S)N(Cc2ccccc2)C(=O)C1CC(=O)Nc1ccc(Br)cc1 (stereo not drawn)	none
CC(=O)Nc1sc2c(c1C#N)CCC(C)C2 (stereo not drawn)	none
O=C(O)c1cccc(NC2=C(Cl)C(=O)c3ccccc3C2=O)c1	Kir21 block -7.33, KCNK3 inh -8.71, KCNQ1 inh 16 | KCNQ1 block val 155.0 | CHO KCNQ1 ctr 0.28 | KCNQ2 inh 118.7% | KCNQ1-KCNE1 inh active | KCNK3 confirm 126.3 | KCNK3 uninduced 0.123
C[C@H](CO)N1C[C@H](C)[C@@H](CN(C)S(=O)(=O)c2ccccc2)Oc2ccc(NC(=O)CCN3CCOCC3)cc2C1=O	none (no result: Kir21 block, KCNK9 block, KCNQ1 act, hERG rescue, KCNQ1 inh)
O=C(O)CSc1nc2ccccc2c(=O)[nH]1	none
O=C(c1ccc(F)cc1F)N1CCN(S(=O)(=O)c2ccc3c(c2)OCCO3)CC1	none (no result: Kir21 block, KCNK9 block, KCNQ1 act, hERG rescue, KCNQ1 inh)
O=C1CC(NS(=O)(=O)c2cccnc2)CN1c1cccc(F)c1 (stereo not drawn)	none
CCN(CC)S(=O)(=O)c1ccc(C)c(NC(=S)Nc2cccc(S(=O)(=O)N3CCCCCC3)c2)c1	KCNQ1 inh 6 | KCNQ1 block val 86 | CHO KCNQ1 ctr inactive | KCNQ2 inh 87% | KCNQ1-KCNE1 inh 89% | KCNK9 inh conf inactive | Kir21 sel inactive | KCNK9 uninduced inactive
O=C(Nc1ccccc1)Nc1n[nH]c2nnc(-c3ccccc3)c(-c3ccccc3)c12	none
COc1ccc(CCN2C(=O)c3[nH]nc(-c4ccccc4O)c3C2c2cccc(Cl)c2)cc1 (stereo not drawn)	KCNQ1 inh 9 | KCNQ1 block val 109 | CHO KCNQ1 ctr inactive | KCNQ1 APC inh active | KCNQ2 inh 90% | KCNQ1-KCNE1 inh 140%
CCN(CC)CC(O)COc1ccccc1C(=O)CCc1ccccc1 (stereo not drawn)	none
CCOc1ccccc1C1N=C(c2ccc(OC)cc2)CC(c2ccccc2O)N1 (stereo not drawn)	none | KCNK9 inh conf inactive | Kir21 sel inactive | KCNK9 uninduced inactive
Cc1cccc(N2CCN(C(=O)C(Cc3ccccc3)n3cccc3)CC2)c1C (stereo not drawn)	KCNK9 block -9.8, KCNQ1 inh 9 | KCNQ1 block val 140 | CHO KCNQ1 ctr 0.31 | KCNQ2 inh 126% | KCNQ1-KCNE1 inh active | KCNK9 inh conf 49% | Kir21 sel inactive | KCNK9 uninduced 36%
COC(=O)c1cc(NC(=O)C2(S(=O)(=O)c3ccc(C)cc3)CC2)cc(C(=O)OC)c1	none | KCNK9 inh conf inactive | Kir21 sel inactive | KCNK9 uninduced inactive
CCOC(=O)N1CCC(n2c(SCC(=O)Nc3ccccc3OC)nc3ccccc3c2=O)CC1	KCNK3 inh -8.9, KCNQ1 inh 6 | KCNQ1 block val 82 | CHO KCNQ1 ctr 0.38 | KCNQ2 inh 109% | KCNQ1-KCNE1 inh 136% | KCNK9 inh conf inactive | Kir21 sel inactive | KCNK9 uninduced inactive | KCNK3 confirm 110 | KCNK3 uninduced 0.15
Cc1cc(C)c(N2CCN(S(=O)(=O)N3CCCCCC3)CC2)c(C)c1	KCNQ1 inh 7 | KCNQ1 block val 125.5 | CHO KCNQ1 ctr inactive | KCNQ2 inh 115.3% | KCNQ1-KCNE1 inh 118.0%
CCN(C(=O)c1cc2c(s1)-c1ccccc1OC2)c1cc(OC)ccc1OC	KCNK9 block -17, KCNK3 inh -14, KCNQ1 inh 7 | KCNQ1 block val 110 | CHO KCNQ1 ctr 0.37 | KCNQ2 inh 96% | KCNQ1-KCNE1 inh 185% | KCNK9 inh conf 68% | Kir21 sel inactive | KCNK9 uninduced 32% | KCNK3 confirm 132 | KCNK3 uninduced 0.12
CCN(CC(=O)Nc1cc(S(=O)(=O)N2CCCCC2)ccc1Cl)Cc1ccccc1	KCNQ1 inh 11 | KCNQ1 block val 86 | CHO KCNQ1 ctr inactive | KCNQ2 inh 104% | KCNQ1-KCNE1 inh 136% | KCNK9 inh conf inactive | Kir21 sel inactive | KCNK9 uninduced inactive
CN(C)C(=O)c1ccc(-c2cc(C(F)(F)F)n(C)n2)s1	none
COc1ccc(/C=C2\SC(=O)N(CC(=O)Nc3ccccc3O)C2=O)cc1OC	none
